Compounds with a hit are over-represented: about 0.58% of the library has one in this group of screens.
TRPML3 ag = human TRPML3 channel agonists, primary screen, cell-based, HEK293 TRPML3-YFP, Fluo-8 calcium fluorescence, 3 µM | activation, % at 3 µM | 220,000 compounds, 0.29% hits | 100% = the carbachol control signal | AID 1448, 2008;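 active = activation above its plate's cutoff, the mean activation of the plate's test wells plus 3 SD, cut at about 12% in these data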
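Material: TRPML3-YFP stable HEK293 cells | Dosing: One concentration, 3 µM nominal, 0.3% DMSO | Timing: 125 s total fluorescence read per well | Technique: Fluo-8 calcium dye fluorescence, ex 470-495, em 515-575 nm | Measure: Percent activation from peak-to-basal fluorescence ratio, scaled between DMSO and carbachol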
TRPN1 ag = zebrafish TRPN1 channel agonists, primary screen, cell-based, HEK293, calcium fluorescence; activation, % at 3 µM; transient receptor potential cation channel N1 (TRPN1/NompC), Danio rerio; HEK293 zebrafish TRPN1-YFP, Fluo-8 calcium fluorescence; 100% = response to 87 µM carbachol; 220,000 compounds, 0.18% hits;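 active = activation above its plate's cutoff, the mean activation of test wells on that plate plus 3 SD, cut at about 19% in these data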
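Material: zebrafish TRPN1-YFP in HEK293 cells; Doses: single test compound dose, 3 µM nominal, 0.3% DMSO; Timing: dye loading 1 h at 37 °C, then 30 min room temperature; Technique: intracellular calcium fluorescence with Fluo-8; Benchmarks: high carbachol 87 µM, low DMSO alone.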
OXTR ag = human OXTR agonists, primary screen, fluorescence, CHO-OTR cells, Fluo-8 calcium; Oxytocin receptor (Homo sapiens), P30559; Fluo-8 calcium fluorescence; normalized: DMSO 0%, oxytocin 100%; activation, % at 3 µM; 320,000 compounds, 0.32% hits;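 active = activation above the mean of all tested compounds plus 3 SD, cutoff set per screening run, cut at about 20% in these data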;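 note: peak over basal fluorescence ratio from a 100 s FLIPR kinetic read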
OXTR potentiate = human OXTR potentiators, primary screen, fluorescence, CHO-OTR cells, Fluo-8 calcium. Oxytocin receptor (Homo sapiens), P30559. activation, % at 3 µM. 320,000 compounds, 0.061% hits. Fluo-8 calcium fluorescence, potentiator mode; 0% = oxytocin EC15, 100% = EC100;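 active = activation above that plate's cutoff, the mean activation of tested compounds plus 3 SD, cut at about 6.6% in these data, passing the limit was not always enough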
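Assay system: CHO cell line stably expressing human OTR | Also added: Oxytocin at about EC15, sub-maximal agonist stimulus | Times: Compound 6 min at room temperature before oxytocin, 100 s read | Measured by: Fluo-8 intracellular calcium fluorescence, ex 470-495, em 515-575 nm | Controls: EC15 oxytocin alone as 0%, 75 nM oxytocin as 100%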
V1R ag counter = agonists of human V1a receptor, primary screen, counter-screen for OXTR agonist project, fluorescence, CHO-V1R cells; Vasopressin V1a receptor (Homo sapiens), P37288; Fluo-8 calcium fluorescence, agonist mode; 0% DMSO, 100% 3 nM vasopressin; activation, % at 3 µM; 320,000 compounds, 0.25% hits; AID 2797, 2010;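 active = activation above the mean activation of all tested compounds plus 3 SD, per screening run, cut at about 20% in these data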;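 note: signal is peak over basal fluorescence ratio across a 100 second FLIPR read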
Target sequence (P37288 whole entry, looked up): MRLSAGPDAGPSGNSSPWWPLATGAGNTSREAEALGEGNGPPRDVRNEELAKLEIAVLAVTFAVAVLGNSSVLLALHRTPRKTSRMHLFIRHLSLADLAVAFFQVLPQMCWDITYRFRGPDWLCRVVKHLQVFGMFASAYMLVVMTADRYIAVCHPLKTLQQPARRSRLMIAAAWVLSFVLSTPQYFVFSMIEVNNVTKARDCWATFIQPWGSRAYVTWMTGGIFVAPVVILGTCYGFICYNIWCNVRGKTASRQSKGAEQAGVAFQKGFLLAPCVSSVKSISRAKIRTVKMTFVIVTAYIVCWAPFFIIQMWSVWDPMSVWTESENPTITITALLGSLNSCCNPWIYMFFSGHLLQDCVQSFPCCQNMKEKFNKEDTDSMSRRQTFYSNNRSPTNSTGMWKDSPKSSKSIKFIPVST
OXTR ag confirm = human OXTR agonists, confirmation, fluorescence, CHO-OTR cells, triplicate; AID 434963, 2010; 390 compounds, 20% hits; Fluo-8 calcium fluorescence, agonist; shares compounds with OXTR ag; activation, % at 3 µM;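 active = mean activation above about 20% derived from the earlier single-dose screen, limit read from the data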;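 note: peak over minimum fluorescence ratio per well during a 100 second FLIPR read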
V1aR counter 3x = V1a receptor agonists, calcium signal, counter-screen for OXTR agonist project, triplicate, fluorescence, CHO-V1R cells | activation, % at 3 µM | shares compounds with OXTR ag | 390 compounds, 10% hits | Fluo-8 calcium fluorescence;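 active = mean activation over triplicate exceeds the hit threshold set in the earlier primary screen, cut at about 20% in these data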;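 note: peak over basal fluorescence ratio within a 100 second read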
OXTR pot cf = human OXTR potentiators, confirmation, fluorescence, CHO-OTR cells, triplicate; activation, % at 3 µM; shares compounds with OXTR potentiate; Fluo-8 calcium fluorescence, potentiation; scaled from low-dose to maximal oxytocin; 180 tested, under 10 active;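 active = mean percent activation over triplicates above a cutoff set from solvent-only control plates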;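 note: compounds tested in the presence of an EC15 dose of oxytocin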
V1aR agonist cf = V1a receptor agonists, calcium signal, confirmation, Fluo-8 calcium fluorescence, CHO-V1R cells | shares compounds with V1R ag counter | agonist | activation, % at 3 µM | 180 compounds, 20% hits;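 active = average activation exceeds primary screen hit cutoff, cut at about 21% in these data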;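 note: peak over basal fluorescence ratio during a 100 s FLIPR read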
OXTR counter = human OXTR agonists, counter-screen for V1R agonist project, fluorescence, CHO-OTR cells, triplicate | shares compounds with V1R ag counter | Fluo-8 calcium fluorescence | activation, % at 3 µM | 180 compounds, 10% hits | AID 434969, 2010;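 active = mean activation over three repeats above the cutoff from the earlier oxytocin receptor agonist screen, cut at about 20% in these data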;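 note: peak over minimum fluorescence ratio within a 100 second FLIPR read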
A number is an active result; – = inactive; · = no result given.

SMILES	TRPML3 ag	TRPN1 ag	OXTR ag	OXTR potentiate	V1R ag counter	V1aR agonist cf	OXTR counter	others
C=CCn1c(O)c(C(CC)=Nc2cccc(C(=O)O)c2)c(=O)[nH]c1=O	–	–	–	–	22.1	–	–
Oc1ccccc1C1NCc2ccccc2-n2cccc21 (centres undefined)	·	·	–	–	–	·	·
C[C@]12CCC(=O)C[C@H]1CC[C@@H]1[C@@H]2CC[C@]2(C)C(=O)CC[C@@H]12	·	·	–	–	–	·	·
C=C(C)[C@@]12OC3(c4ccccc4)O[C@@H]1C1[C@@H]4O[C@]4(CO)[C@@H](O)[C@]4(O)C(=O)C(C)=C[C@H]4[C@@]1(O3)[C@H](C)[C@H]2OC(=O)/C=C/C=C/c1ccccc1 (some centres undefined)	·	·	–	–	–	·	·
CCOc1ccc(-n2c(O)c(C=NCCN(CC)CC)c(=O)[nH]c2=O)cc1	–	–	–	13.2	–	·	·	OXTR pot cf=–
COc1ccc(CN2C(=O)NC(=O)/C(=C/c3ccoc3)C2=O)cc1	–	–	–	–	33.4	–	–
Cc1cccc(-n2c(O)c(/C=C/C=Nc3ccccc3)c(=O)[nH]c2=O)c1	–	–	23.3	–	–	·	·	OXTR ag confirm=25.6;V1aR counter 3x=35.4
C[C@]12CCC3C(CC[C@H]4C[C@H](O)CC[C@]34C)C1CCC2=O (some centres undefined)	·	·	–	–	–	·	·
